Compound activity deposited in PubChem BioAssay by The Scripps Research Institute Molecular Screening Center.
Rows were chosen to be rich in hits. Some 2.9% of all compounds tested hit in one or more screens of this group.
PAD4 inh: human PAD4 inhibitors, primary screen, biochemical, fluorescence polarization, 1536-well format; 0.41% of 330,000 active; Protein-arginine deiminase type-4 (Homo sapiens), Q9UM07; inhibition, % at 6.36 µM; recombinant PAD4, RCA probe fluorescence polarization; AID 485272, 2010;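 active means percent inhibition above a cutoff equal to the mean of all tested compounds plus 3 SD, cut at about 15% in these data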;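 further: 0% = PAD4 with RCA probe and DMSO and 100% = probe without PAD4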
TCR CD3 inh: inhibitors of human TCR-CD3 interaction, primary screen, biochemical, fluorescence, TAMRA-labeled TCR probe | T-cell receptor (TCR) | inhibition, % at 9.4 µM | 0.37% of 360,000 active | AID 651800, 2012; in the data active means inhibition above about 19%;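 further: recombinant mutant TCR 2C K166C tagged with TAMRA read by polarization; 0% = receptor in buffer alone and 100% = receptor with positive control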
PRMT1 inh: PRMT1 methyltransferase inhibitors, primary screen, biochemical, fluorescence polarization; Protein arginine N-methyltransferase 1 (Homo sapiens), Q99873; AID 652257, 2013; recombinant PRMT1, activity-based probe fluorescence polarization; inhibition, % at 2.79 µM; 1.3% of 370,000 active;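 active means inhibition above about 21% made by adding two undisclosed values, limit read from the data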
Target sequence (Q99873 whole entry, looked up): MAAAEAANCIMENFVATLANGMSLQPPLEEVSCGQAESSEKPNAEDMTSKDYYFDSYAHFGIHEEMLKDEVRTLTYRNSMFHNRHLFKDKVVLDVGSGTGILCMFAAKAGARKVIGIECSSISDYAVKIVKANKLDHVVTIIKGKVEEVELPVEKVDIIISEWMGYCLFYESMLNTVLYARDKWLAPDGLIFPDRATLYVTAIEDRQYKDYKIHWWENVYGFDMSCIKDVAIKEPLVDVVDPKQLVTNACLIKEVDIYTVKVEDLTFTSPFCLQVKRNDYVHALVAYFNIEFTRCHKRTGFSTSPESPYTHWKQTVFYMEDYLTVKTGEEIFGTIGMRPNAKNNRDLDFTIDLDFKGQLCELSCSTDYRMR
HTRA1 inh: HTRA1 serine protease inhibitors, primary screen, biochemical, fluorescence polarization, HTS | recombinant HTRA1, FP-rhodamine activity-based probe | inhibition, % at 5.96 µM | 0.5% of 340,000 active | AID 504803, 2011; in the data active means inhibition above about 36%;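 further: 0% = enzyme with DMSO and 100% = wells lacking enzyme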
ABHD4 inh: ABHD4 inhibitors, primary screen, biochemical, fluorescence polarization, mouse. (Lyso)-N-acylphosphatidylethanolamine lipase (Mus musculus), Q8VD66. purified mABHD4, FP-Rh probe fluorescence polarization. inhibition, % at 8.92 µM. 0.54% of 370,000 active. AID 720543, 2013;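 active means inhibition exceeding the mean over every tested compound plus 3 SD, cut at about 30% in these data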;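 further: 0% = plate median of compound wells and 100% = S159A mutant with DMSO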
Target sequence (Q8VD66 whole entry, looked up): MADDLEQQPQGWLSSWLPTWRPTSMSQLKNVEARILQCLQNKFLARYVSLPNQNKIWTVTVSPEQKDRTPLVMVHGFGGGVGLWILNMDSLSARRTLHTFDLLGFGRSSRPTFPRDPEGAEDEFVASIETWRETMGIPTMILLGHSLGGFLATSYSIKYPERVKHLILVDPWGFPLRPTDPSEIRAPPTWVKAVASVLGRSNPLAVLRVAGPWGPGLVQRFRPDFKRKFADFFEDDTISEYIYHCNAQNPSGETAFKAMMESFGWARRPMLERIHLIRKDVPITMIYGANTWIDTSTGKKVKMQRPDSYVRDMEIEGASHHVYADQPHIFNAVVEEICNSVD
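assay system = mABHD4 protein | compound dosing = single nominal dose of 8.92 µM, 0.89% DMSO final | read-out basis = percent inhibition of probe binding, normalized to plate controls | schedule = Enzyme–compound pre-incubation 45 min, then probe 60 min, both 25 °C | detection = fluorescence polarization, excitation 525 nm, emission 598 nm, BODIPY TMR filters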
SIAE primary: human SIAE inhibitors, primary screen, biochemical, fluorescence polarization, FP-Rh probe, 1536-well HTS | Sialate O-acetylesterase (Homo sapiens), Q9HAT2 | SIAE FP-Rh probe binding | inhibition, % at 9.66 µM | 0.69% of 370,000 active | AID 1053197, 2014;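 active means inhibition above a cutoff: mean of compounds within the control limits plus 3 SD of those, cut at about 17% in these data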;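 further: 0% = plate median of compound wells and 100% = probe without SIAE protein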
SIAE confirm: human SIAE inhibitors, retest, confirmation, biochemical, fluorescence polarization, FP-Rh probe, triplicate | shares compounds with SIAE primary | SIAE FP-Rh activity-based probe | 13% of 2,300 active | inhibition, % at 9.66 µM;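 active means mean inhibition of the replicates above the hit cutoff set in the primary screen, cut at about 17% in these data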;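 further: 0% = SIAE with DMSO and probe and 100% = probe without SIAE; inhibitors lower polarization as more probe stays unbound to SIAE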
An asterisk follows results filed as active; . = not tested or not shown.

SMILES	PAD4 inh	TCR CD3 inh	PRMT1 inh	HTRA1 inh	ABHD4 inh	SIAE primary	SIAE confirm
Cc1ccc(-c2nnc(SCC(=O)Nc3ccc4c(c3)OCCO4)n2-c2ccc(Cl)cc2)cc1	.	.	-6.0	.	-2.9	1.5	.
NNc1nc2ccc(Cl)cc2s1	2.6	0.7	-2.1	19.0	-1.9	23.0*	0.6
c1cc2c3c(cccc3c1)NC1(CCCCC1)N2	-12.6	3.2	-0.8	31.5	-0.8	30.4*	8.5
Nc1ccc(N2CCOCC2)c(S(=O)(=O)Nc2ccccc2Cl)c1	0.9	18.8	1.3	9.8	18.9	38.9*	1.8
O=c1c2ccccc2n(Cc2ccco2)n1[C@@H](Cc1ccccc1)Cn1cc(-c2ccc(-c3ccccc3)cc2)nn1	.	.	-0.8	.	-8.9	-1.4	.
COc1ccc(Nc2ncnc3sc(-c4ccccc4)cc23)cc1OC	1.8	-5.8	-4.2	-14.1	19.2	23.4*	14.7
Oc1ccccc1N=Nc1nc(-c2ccccc2)c(-c2ccccc2)[nH]1	-6.1	-0.3	2.5	13.5	10.4	17.3*	-3.1
CN(C)c1nc2c(N)ncnc2n1[C@H]1O[C@@H](CO)[C@H](O)[C@@H]1O	.	1.4	0.7	1.6	4.7	21.7*	1.9
O=C1CC(c2ccc(F)cc2)C(n2cncn2)C(O)=C1C1NCCc2ccccc21 (centres undefined)	-5.3	5.3	-7.2	0.5	-0.2	26.2*	4.0
CCOc1ccc(Oc2ccc(NC(=O)CSc3nncn3C)cc2)cc1	.	0.9	6.6	-7.5	10.9	18.5*	-2.6
COC(=O)C1CN(Cc2cn(Cc3ccc(F)cc3)nn2)CCS(=O)(=O)N1Cc1ccc(OC)cc1 (centres undefined)	.	.	-0.1	.	3.4	0.5	.
C#CCNC(=O)C[C@H]1C[C@@]2(C(=O)OC)C(=C[C@H](C(C)C)O[C@@H]2C2CC2)N(CCCCCCCC)C1=O	.	.	0.2	.	-4.4	7.9	.
Cc1nn(-c2ccccc2)c(Cl)c1C(=O)NCC(=O)O	4.7	-5.9	-6.3	5.3	6.0	18.8*	0.2
CNC(=S)Nc1cccc(C(C)=O)c1	6.6	-0.7	-1.3	3.3	7.8	17.1*	1.6
CC(C)C[C@H]1COc2cccc(F)c2S(=O)(=O)N1Cc1cn(CCC2OCCO2)nn1	.	.	1.6	.	6.1	6.4	.
Cc1[nH][nH]c(=O)c1C(c1ccc(-c2ccc(Cl)c(C(=O)O)c2)o1)c1c(C)[nH][nH]c1=O	.	1.2	12.8	5.3	9.1	6.3	.
COc1ccc(N2CCC(CNC(=S)Nc3c(C)cc(C)cc3C)C2)cc1 (centres undefined)	2.0	7.5	6.5	9.8	11.9	17.7*	6.4
O=C(Nc1ccc(-c2csc(Nc3ccccc3)n2)cc1)c1cc([N+](=O)[O-])cc(C(F)(F)F)c1	2.2	0.2	-2.7	1.6	9.0	39.8*	19.6*
Cn1cc(CCOCc2ccccc2)c2ccccc21	.	1.8	0.9	.	-2.5	3.3	.
Cc1cc(NS(=O)(=O)c2ccccc2)ccc1NS(=O)(=O)c1ccccc1	.	0.7	3.8	-15.1	1.9	-2.3	.
COc1ccc(-n2nnc3c(=O)n(CC(=O)N4CCCC4)cnc32)cc1	-5.4	1.9	2.7	3.9	-4.2	0.6	.
O=C(OC12CCCN(C1)/C(=C/c1ccc(Cl)cc1)C2)C1CCCC1 (centres undefined)	.	.	-2.0	.	-4.6	-0.8	.
COc1cccc(-c2nc(NC3CCCC3)c3ccccc3n2)c1O	2.3	3.9	-0.3	0.1	21.0	29.1*	-2.4
Cn1cc(C(=O)N2CCc3ccccc32)cn1	-0.5	-3.0	-1.2	6.7	1.7	184.3*	0.9
CCOC(=O)[C@]12CCCCC/C=C\1N(Cc1ccc(OC)cc1)C(=O)[C@H]2CC(=O)N1CCCC1	.	.	1.2	.	-1.7	3.4	.
SMILES	PAD4 inh	TCR CD3 inh	PRMT1 inh	HTRA1 inh	ABHD4 inh	SIAE primary	SIAE confirm
CC(=O)Nc1nnc(SCC(=O)NC(C)(C)C)s1	-0.5	7.2	-0.5	-3.2	5.0	21.2*	-8.5
CN(C)c1ccc(C(=O)NC2CCCCN(Cc3cccc(Cl)c3)C2=O)cc1 (centres undefined)	.	.	3.3	.	2.1	-1.2	.
CC(C)(C)c1ccccc1NC(=O)COC(=O)CN1C(=O)NC2(CCCC2)C1=O	-4.4	6.9	2.4	5.3	1.0	21.1*	4.1
Cc1sc2ccccc2[n+]1CC(=O)c1ccccc1	5.9	.	.	-4.5	.	.	.
c1ccc(CNC2CCC23CCC(c2ccccc2)CC3)cc1 (centres undefined)	.	.	-5.8	.	4.2	2.2	.
COc1ccc(-c2nc(NC(=O)c3[nH]c(C)c(C(C)=O)c3C)sc2C)cc1	1.5	2.6	8.4	-14.8	4.5	26.7*	-2.4
CCOC(=O)[C@]12CCCCC/C=C\1N(Cc1ccc(OC)cc1)C(=O)[C@H]2CC(=O)NCc1cccc(C(F)(F)F)c1	.	.	2.0	.	-5.5	0.9	.
NC(=O)[C@@H]1CCCN1C(=O)[C@@H](Cc1ccccc1)NC(=O)[C@H]1O[C@@H](n2ccc(=O)[nH]c2=O)[C@H](O)[C@@H]1O	.	6.0	-0.3	.	-2.3	48.7*	41.4*
O=C(NCCCN1CCOCC1)c1ccc(S(=O)(=O)Nc2ccccc2F)cc1	-1.9	-0.2	-0.2	-1.0	3.3	17.4*	-2.0
CCCC1CCC2(CC1)CCC2OC(=S)Nc1cccc(Cl)c1 (centres undefined)	.	.	-0.3	.	-13.8	5.6	.
Oc1ccc(-c2ccccc2F)c2cccnc12	.	.	-0.6	.	12.7	10.2	.
COc1cc(OC)c(OC)cc1CNC(=O)CCN1C(=O)c2cccc([N+](=O)[O-])c2C1=O	-4.9	1.0	-6.3	9.1	-5.7	18.8*	7.6
COC(=O)[C@]12C[C@H](CC(=O)NCCc3ccccc3OC)C(=O)N(Cc3ccc(Cl)cc3Cl)C1=C[C@H](COCc1ccccc1)O[C@@H]2C	.	.	-0.7	.	-6.9	-1.6	.
COc1ccccc1NC(=O)c1cc2cc(Br)ccc2cc1O	-5.1	7.7	1.2	26.4	1.5	42.7*	-2.8
O=S(=O)(c1ccccc1)c1nc(-c2ccccc2)oc1NCc1cccnc1	1.4	4.2	-3.9	-0.6	-2.0	-4.4	.
O=C(Nc1nncs1)c1c(F)c(F)c(F)c(F)c1F	1.1	-0.3	2.6	-5.8	5.9	20.2*	1.1
CCOC(=O)c1c(NC(=S)Nc2ccccc2)sc2c1CCCCC2	-1.6	.	.	-11.2	.	.	.
COc1ccc(NC(=S)NNC(=O)c2cccs2)cc1	0.3	-3.7	3.5	-0.1	10.4	17.8*	1.3
